This note sets out measurements from the RNAGym collection of RNA variant scans (doi:10.1126/science.aae0568).

This sample holds only a part of the variants without activity.

B1: tRNA (parent)
chain: GUUCCGUUGGCGUAAUGGUAACGCGUCUCCCUCCUAAGGAGAAGACUGCGGGUUCGAGUCCCGUACGGAACG

The variants in this data set derive from B1. Nature of the data set: yeast fitness relative to wild type (ratio to wild type); higher = fitter; tRNA-Arg(CCU), competitive growth, 37 C, YPD. The gist of the method:
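Variants of the tRNA-Arg(CCU) gene, chemically synthesised with a 3% per-site mutation rate at 69 sites, were placed at the native genomic locus in Saccharomyces cerevisiae. The pooled strains were competed in YPD at 37°C for 24 hours in six parallel replicates. Gene amplicons from the start population and from each end population were read by 100-nucleotide paired-end sequencing. Darwinian fitness relative to wild type came from changes in genotype frequencies; genotypes needed ≥ 100 starting reads, and estimates < 0.5 were set to 0.5.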
Consider C4G A14U U32C A45U C49G U64C, for which the yeast fitness was at most 0.5.
With C4A G17A G41A A69U the figure was at most 0.5; with C4G A15G U54A A70U, at most 0.5; with C4G C5U A40G, 0.526.
For C4G C5G A43G G63A, the yeast fitness is at most 0.5.
As to C4G A37U G58C C60A, the yeast fitness is at most 0.5.
With C4A U13A G63A the figure was at most 0.5; with C4A C30U G38C A42G, at most 0.5.
With C4G A15C A57U C61G, the yeast fitness was at most 0.5.
In the case of C4G A21U G41C U53C A65C, the yeast fitness came out at 0.535.
With C4G A14G G38A G56C A70G, the yeast fitness is at most 0.5.
Turning to C4A G9C C30A G39A G58A, the yeast fitness is at most 0.5.
For C4G A40G G56C, the yeast fitness turned out to be 0.537.
With C4A C30U A57G A65U, the yeast fitness was at most 0.5.
With C4A U19A C27U the figure was 0.562.
On to C4A G10C C11U G41A A45C A65U, for which the yeast fitness is at most 0.5.
Next, C4G C5U: 0.751; C4G A14G C24G: at most 0.5.
For the variant C4G A21G C27U G52C G58A, the yeast fitness was at most 0.5.
Next, C4A G9C C11G G44A C60U G67C: at most 0.5.
Next, C4G A14C G25C A45U A57U: 0.55; C4A U7A U8G: at most 0.5.
As to C4A G25A, the yeast fitness worked out at 1.03.
Next, C4A G6A A14G C60U: at most 0.5.
For C4G A43U A70U, the yeast fitness was found to be 0.623.
With C4A G18C C46G the figure was 0.503; with C4G C5G C29A C34U A42U G50C G68C A69G, 0.58; with C4A G6C U8A A20C A21U C33U C46U A57G, at most 0.5.
Regarding C4A G17A U19C G41A C66U, the yeast fitness is at most 0.5.
Next, C4A G9C A14G C30A G39A: at most 0.5.
Regarding C4A U13C C31G G44C G52A G58A, the yeast fitness was at most 0.5.
In the case of C4G A15U C55A, the yeast fitness was at most 0.5.
Next, C4A G23A U53C A57C: at most 0.5; C4A U53A: 0.769; C4A G51C U54A G56C: at most 0.5.
In the case of C4G A14G A37U G38A, the yeast fitness was at most 0.5.
For C4A U7A U35C, the yeast fitness was at most 0.5.
Consider C4A U54G, for which the yeast fitness amounted to 0.612.
Next, C4G A20U C22G A37C A43C A65G: at most 0.5; C4G C5G G39A C49A: at most 0.5; C4A G10C C11U C27U A45U U59C C60G: at most 0.5.
On to C4G A15C U26G G41C C60G, for which the yeast fitness was 0.631.
C4A U13C A20C C34A G39C A43U: the yeast fitness was at most 0.5.
Take C4A G6A C11A C22U C29U C55A G68U: the yeast fitness was at most 0.5.
Next, C4A G18C A43C: at most 0.5.
Next, C4G A15C C66U: 0.539; C4A C31U A37G G48A U54A C55G A65U: at most 0.5.
With C4A G12A C31U U59A G63A, the yeast fitness is at most 0.5.
Next, C4G A36G A45C C61U C62G: at most 0.5.
Next, C4A C33A G39A G51C: 0.657; C4G A65G: 1.02.
With C4G A65U the figure was 0.793; with C4A G39A C55U U59G G68C, at most 0.5.
Turning to C4A G10A G56C C60G C66U, the yeast fitness was at most 0.5.
As for C4A U7G G12C, the yeast fitness amounted to 0.549.
With C4G C5U A20U G39C A40G A70U the figure was at most 0.5; with C4A C34G C66U, 0.576.
In the case of C4A G6A A65G, the yeast fitness is 0.56.
Next, C4A G17C G23C: at most 0.5; C4G A14U C24U C49G: at most 0.5; C4A U7A C31A U54A: at most 0.5.
As to C4G A45G, the yeast fitness was 0.826.
Regarding C4A G18A G25C, the yeast fitness turned out to be 0.515.
Next, C4G C5G C11A G38A G67A: at most 0.5; C4A U26A U32G A42C A57U: at most 0.5; C4A G12C U13G C30U: 0.55.
Next, C4A G17A C60G: 0.697; C4A G9C C11G A45C: 0.508.
C4A U35G: the yeast fitness came to 0.564.
Next, C4A G6C C22U G51C C62A: at most 0.5; C4A U26G G44C G58A G68C: 0.558; C4G A14C A20G: 0.619.
Next, C4A U32C U59G: at most 0.5; C4G A40G A45G: at most 0.5; C4A G41A A42C U59A: at most 0.5.
Next, C4A U16A C29G U32C C55U C66U: at most 0.5; C4A C34G G38C A70G: at most 0.5.
On to C4A G10A A14G C31A, for which the yeast fitness is at most 0.5.
Next, C4A G9C C30A G39A G56C: at most 0.5; C4A G12C U19C C24G A43U G67A: at most 0.5.
On to C4A G9A A45G, for which the yeast fitness is at most 0.5.
Next, C4A C33G A45G: at most 0.5.
For the variant C4A U26C, the yeast fitness is 0.972.
For C4A C66U, the yeast fitness stood at 0.862.
For the variant C4G C5U C11U A14G, the yeast fitness is at most 0.5.
Next, C4A G68U A69G: 0.705; C4A G58A: 0.878.
On to C4G A20C U54G, for which the yeast fitness stood at 0.529.
With C4A C34G C46G G56A the figure was at most 0.5.
Next, C4A U28C U47C: at most 0.5; C4A G12C A21C C22G C55A C60U C62G A69C: at most 0.5; C4G A57G C61U: 0.629.
As for C4A G17C A20C A21U C27U C33G G63A G67A, the yeast fitness was at most 0.5.
With C4A U7G G12C C60U C62G the figure was at most 0.5; with C4G A14U A21C, 0.764.
With C4G A15U A40C C60A C61G A65C the figure was at most 0.5.
Take C4A G38A G51A: the yeast fitness turned out to be 0.54.
Next, C4A U16C G17A U59A: at most 0.5; C4A U8G G41C A45G: 0.703; C4A G39A G63C: at most 0.5.
In the case of C4A G25C C34U A57C, the yeast fitness is at most 0.5.
Regarding C4A G9C C11G A21C C55U C62U G67C, the yeast fitness was at most 0.5.
Next, C4G A21G C27A G38C: at most 0.5; C4G A14C C24U C49U: at most 0.5.
Take C4A U26G G44C G56C G58A G68C: the yeast fitness is at most 0.5.
In the case of C4A U7C C24G C61A C66U, the yeast fitness is at most 0.5.
Next, C4G A15U: 0.824; C4G A15C: 0.719; C4A U64C G68C: 0.971.
On to C4A G10A U54A, for which the yeast fitness was at most 0.5.
Consider C4G A15U C33A G52C, for which the yeast fitness was determined as 0.707.
Take C4A C31A C33G U47A A65C: the yeast fitness amounted to 0.627.
Next, C4G C5G C30U C31U A45U: at most 0.5.
As to C4A G39C C66U, the yeast fitness is at most 0.5.
For C4G C5G A14G A43G, the yeast fitness is at most 0.5.
With C4A U13A G50A the figure was 0.613; with C4A G23A U35G C61A, at most 0.5; with C4A G39C C49A, at most 0.5.
As to C4A G6C C55U, the yeast fitness is at most 0.5.
As to C4G A15U G56C, the yeast fitness is at most 0.5.
With C4A C60A the figure was 0.676; with C4A C60G, 0.61.
For C4A G10A A36U, the yeast fitness was at most 0.5.
With C4G A21G C34U G44C C55G the figure was at most 0.5; with C4A G25A C29A A37G G50C C60G G63A, at most 0.5.
With C4A G9C C30A G39A the figure was 0.51; with C4A G38C G68A A69C, at most 0.5.
With C4G A14C C49U the figure was at most 0.5; with C4A C31A U35C A45U, at most 0.5; with C4A G10C C33U C46G U54A, at most 0.5.
Regarding C4G A14G G52A, the yeast fitness was at most 0.5.
Next, C4G A69C: 0.878; C4A G23C A40C C55A: 0.63; C4A C61U A69C: 0.578.
For the variant C4A U13A A70G, the yeast fitness was at most 0.5.
Turning to C4A U7A A14G G17C G56A C62U, the yeast fitness was at most 0.5.
Next, C4A U35C A57U: at most 0.5; C4G A15U C33A G68C: at most 0.5.
With C4A U32C A42C, the yeast fitness is 0.578.
With C4A C61G the figure was 0.71; with C4A C61U, 0.911.
With C4A G25C U32A A40C the figure was at most 0.5.
On to C4A G52A, for which the yeast fitness came to 0.884.
Consider C4A G41A A45U G58U C60A, for which the yeast fitness was at most 0.5.
With C4A C30G G41C G68A the figure was at most 0.5; with C4G A65C A69C, at most 0.5.
With C4A U19C A42G C60G the figure was at most 0.5; with C4A C31A C33U, at most 0.5; with C4G A21C A43U, at most 0.5.
As for C4A G25U A65C, the yeast fitness was at most 0.5.
In the case of C4A U8C U47C, the yeast fitness stood at 0.579.
With C4A U8C G10A A42C the figure was at most 0.5; with C4A C46G C60G, at most 0.5.
Turning to C4A G17C G23C A45C C66U, the yeast fitness was at most 0.5.
Next, C4A U19G A69C: 0.587; C4A U7A C46U: at most 0.5; C4G C5A C24U C61U C66U A70C: 0.514.
C4A U16C G17A G56C: the yeast fitness was at most 0.5.
Next, C4A U53C G67C: 0.537; C4A C31G G39A G51C: at most 0.5; C4G C5G C29U G39C: at most 0.5.
In the case of C4G A45U G48C C49G, the yeast fitness is at most 0.5.
With C4A U16C the figure was 0.702; with C4A U16A, 0.823.
Consider C4A U8C U59A, for which the yeast fitness is at most 0.5.
With C4A G6A G25A C29G A57G the figure was at most 0.5.
Next, C4G A40U A45U: 0.546.
